Drawing on ChEMBL document CHEMBL5678799 (Biochem J, 2009), this text covers Activity and inhibition for one compound.

Test [1] concerns the target Fibroblast growth factor receptor 1 (Homo sapiens) (UniProt P11362). Nature of the test: Inhibition of recombinant human N-terminal His6-tagged FGFR1 (400 to 820 residues) expressed in baculovirus infected Sf21 cells assessed as remaining activity at 1 uM using Poly(Glu,Tyr) as substrate incubated for 30 mins in presence of [gamma-33P]ATP by filter binding method relative to control. In short, it runs like this: (§1)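 Panel assays were run for 30 min at 21 °C, within the linear range for time and enzyme. […] Results are percent activity remaining relative to compound-free control, averaged from triplicate ± S.D.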

The target of test [2] is MAP kinase-activated protein kinase 2 (Homo sapiens) (UniProt P49137). In words: Inhibition of recombinant human N-terminal GST/C-terminal Myc-tagged MAPKAPK2 (46 to 400 residues) expressed in Escherichia coli assessed as remaining activity at 1 uM using KKLNRTLSVA as substrate incubated for 30 mins in presence of [gamma-33P]ATP by filter binding method relative to control. In short, it runs like this: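 Incubations ran robotically for 30 min at room temperature (21 °C) under linear conditions. Results are percent activity remaining versus controls without compound, as the mean of triplicates ± S.D.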

The target of test [3] is Phosphorylase b kinase gamma catalytic chain, skeletal muscle/heart isoform (Homo sapiens) (UniProt Q16816). Nature of the test: Inhibition of recombinant human N-terminal GST-tagged PHKgamma1 (2 to 297 residues) expressed in Escherichia coli assessed as remaining activity at 1 uM using phosphorylase b peptide as substrate incubated for 30 mins in presence of [gamma-33P]ATP by filter binding method relative to control. In a few lines:
(§2)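 Incubation was 30 min at room temperature (21 °C) under conditions linear with time and enzyme amount. Activity is reported as percent of control lacking compound, triplicate mean ± S.D.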

The target in test [4] is Serine/threonine-protein kinase pim-2 (Homo sapiens) (UniProt Q9P1W9). Nature of the test: Inhibition of recombinant human N-terminal GST-tagged PIM2 (2 to 334 residues) expressed in Escherichia coli assessed as remaining activity at 1 uM using RSRHSSYPAGT as substrate incubated for 30 mins in presence of [gamma-33P]ATP by filter binding method relative to control. In a few lines: (§3)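 Radiometric kinase panel run robotically at room temperature (21 °C) for 30 min, linear in time and enzyme. […] Activity is expressed as percent of control without compound, from triplicate determinations ± S.D.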

Test [5] concerns the target SRSF protein kinase 1 (Homo sapiens) (UniProt Q96SB4). Nature of the test: Inhibition of recombinant human N-terminal GST-tagged SRPK1 (2 to 654 residues) expressed in Escherichia coli assessed as remaining activity at 1 uM using RSRSRSRSRSRSRSR as substrate incubated for 30 mins in presence of [gamma-33P]ATP by filter binding assay relative to control. In short, it runs like this: as §2

Test [6] concerns the target Mitogen-activated protein kinase 1 (Homo sapiens) (UniProt P28482). Nature of the test: Inhibition of recombinant human N-terminal GST-tagged ERK2 (2 to 360 residues) expressed in Escherichia coli assessed as remaining activity at 10 uM using MBP as substrate incubated for 30 mins in presence of [gamma-33P]ATP by filter binding method relative to control. In a few lines:
as §2

The target in test [7] is Fibroblast growth factor receptor 1 (Homo sapiens) (UniProt P11362). In words: Inhibition of recombinant human N-terminal His6-tagged FGFR1 (400 to 820 residues) expressed in baculovirus infected Sf21 cells assessed as remaining activity at 10 uM using Poly(Glu,Tyr) as substrate incubated for 30 mins in presence of [gamma-33P]ATP by filter binding method relative to control. In a few lines:
as §1

In test [8] the target is Insulin-like growth factor 1 receptor (Homo sapiens) (UniProt P08069). Nature of the test: Inhibition of recombinant human N-terminal His6-tagged IGF1R (954 to 1367 residues) expressed in baculovirus infected Sf21 cells assessed as remaining activity at 10 uM using KKKSPGEYVNIEFG as substrate incubated for 30 mins in presence of [gamma-33P]ATP by filter binding method relative to control. In a few lines:
as §3

In test [9] the target is Insulin receptor (Homo sapiens) (UniProt P06213). In words: Inhibition of recombinant human N-terminal His6-tagged IR (1001 to 1382 residues) expressed in baculovirus infected Sf21 cells assessed as remaining activity at 10 uM using KKSRGDYMTMQIG as substrate incubated for 30 mins in presence of [gamma-33P]ATP by filter binding method relative to control.
Test [10] deals with Mitogen-activated protein kinase 12 (Homo sapiens) (UniProt P53778). In words: Inhibition of recombinant human N-terminal GST-tagged P38gamma (1 to 367 residues) expressed in Escherichia coli assessed as remaining activity at 10 uM using MBP as substrate incubated for 30 mins in presence of [gamma-33P]ATP by filter binding method relative to control. In a few lines: as §3
Test [11] addresses Serine/threonine-protein kinase pim-3 (Homo sapiens) (UniProt Q86V86). In words: Inhibition of recombinant human N-terminal His6-tagged PIM3 (2 to 326 residues) expressed in baculovirus infected Sf21 cells assessed as remaining activity at 10 uM using RSRHSSYPAGT as substrate incubated for 30 mins in presence of [gamma-33P]ATP by filter binding method relative to control.
Test [12] has as its system MEF. In words: Inhibition of mTORC2 in serum starved MEF cells assessed as reduction IGF1-stimulated AKT phosphorylation at Thr308 residue at 100 to 1000 nM incubated for 20 mins by immunoblot analysis. The format is cell-based. Conditions: Mus musculus, dose 100-1000 nM. In a few lines:
(§4)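 Serum withdrawn 16 h. Inhibitor or vehicle given 30 min before stimulation with 50 ng/ml IGF-1 for 20 min. Lysed in Tris lysis buffer and immunoblotted for Akt Thr308 phosphorylation with ECL detection. Applies to HEK-293 and to wild-type, Rictor, Sin1 or mLST8 knockout MEFs. Three independent experiments.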
For orientation: In western blotting, separated proteins are transferred to a membrane and probed.

Test [13] relates to MEF. Nature of the test: Inhibition of mTORC2 in serum starved Rictor knockout MEF cells assessed as reduction IGF1-stimulated AKT phosphorylation at Thr308 residue at 100 to 1000 nM incubated for 20 mins by immunoblot analysis. The format is cell-based. The settings on record: Mus musculus, dose 100-1000 nM. In a few lines: as §4
The target in test [14] is T1, mTORC1 (Homo sapiens) (UniProt P42345+Q8N122+Q9BVC4). Conditions: HEK293, dose 30-1000 nM, time 30.0 min.
Test [15] addresses T1, mTORC1 (Homo sapiens). Conditions: HEK293, dose 300.0 nM, time 30.0 min.
Test [16] addresses T2, mTORC2 (Homo sapiens) (UniProt P42345+Q6R327+Q9BVC4+Q9BPZ7). Conditions: HEK293, dose 30-1000 nM, time 30.0 min.
Test [17] has as its target T2, mTORC2 (Homo sapiens). Conditions: HEK293, dose 30-1000 nM, time 30.0 min. This is another data set of the same source.
The target in test [18] is T2, mTORC2 (Homo sapiens). The settings on record: HEK293, dose 30-1000 nM, time 30.0 min. The source holds these as a separate data set.
Test [19] addresses Serine/threonine-protein kinase D1 (Homo sapiens) (UniProt Q15139). Nature of the test: Inhibition of recombinant human N-terminal His6-tagged PKD1 (2 to 912 residues) expressed in baculovirus infected Sf21 cells assessed as remaining activity at 10 uM using KKLNRTLSVA as substrate incubated for 30 mins in presence of [gamma-33P]ATP by filter binding method relative to control.

In general, inhibition refers to the percentage by which the read-out fell short of the control.

Active and inactive are the calls of the source. The rule behind the calls is not given here.

Sequence of Fibroblast growth factor receptor 1 (Homo sapiens) (P11362 22-822 limits assumed): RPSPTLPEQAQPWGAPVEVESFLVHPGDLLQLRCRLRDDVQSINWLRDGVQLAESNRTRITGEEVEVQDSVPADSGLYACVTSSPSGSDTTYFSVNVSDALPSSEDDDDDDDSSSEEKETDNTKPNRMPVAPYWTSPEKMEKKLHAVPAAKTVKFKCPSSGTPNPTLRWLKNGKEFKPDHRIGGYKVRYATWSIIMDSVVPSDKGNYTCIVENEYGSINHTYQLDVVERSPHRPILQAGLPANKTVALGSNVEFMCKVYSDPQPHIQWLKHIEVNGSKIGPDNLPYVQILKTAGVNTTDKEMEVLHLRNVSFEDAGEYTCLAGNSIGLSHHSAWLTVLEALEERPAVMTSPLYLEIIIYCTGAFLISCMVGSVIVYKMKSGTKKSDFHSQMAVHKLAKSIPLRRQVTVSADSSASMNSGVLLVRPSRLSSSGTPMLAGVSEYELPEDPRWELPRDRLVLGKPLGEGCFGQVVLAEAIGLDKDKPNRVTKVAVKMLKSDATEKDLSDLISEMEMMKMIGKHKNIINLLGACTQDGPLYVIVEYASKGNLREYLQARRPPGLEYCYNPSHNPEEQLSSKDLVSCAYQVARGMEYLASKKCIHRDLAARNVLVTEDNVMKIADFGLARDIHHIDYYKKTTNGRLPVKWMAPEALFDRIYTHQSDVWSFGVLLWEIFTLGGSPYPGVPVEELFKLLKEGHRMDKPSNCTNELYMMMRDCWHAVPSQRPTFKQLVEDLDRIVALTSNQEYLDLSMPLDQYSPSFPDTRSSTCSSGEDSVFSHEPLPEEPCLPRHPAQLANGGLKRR
Sequence of MAP kinase-activated protein kinase 2 (Homo sapiens) (P49137 whole entry, looked up, the tested form may be a part): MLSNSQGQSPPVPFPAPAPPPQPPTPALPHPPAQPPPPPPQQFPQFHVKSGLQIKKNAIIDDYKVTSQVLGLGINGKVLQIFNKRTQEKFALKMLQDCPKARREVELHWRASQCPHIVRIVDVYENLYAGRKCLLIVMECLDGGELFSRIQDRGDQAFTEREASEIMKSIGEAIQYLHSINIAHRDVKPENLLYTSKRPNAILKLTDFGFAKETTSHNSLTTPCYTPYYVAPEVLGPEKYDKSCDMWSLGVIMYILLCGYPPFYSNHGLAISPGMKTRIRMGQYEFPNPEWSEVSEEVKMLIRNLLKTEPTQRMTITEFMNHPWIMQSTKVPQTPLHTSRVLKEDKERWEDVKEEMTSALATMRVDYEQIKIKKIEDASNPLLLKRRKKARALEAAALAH
Sequence of Insulin receptor (Homo sapiens) (P06213 28-758 limits assumed): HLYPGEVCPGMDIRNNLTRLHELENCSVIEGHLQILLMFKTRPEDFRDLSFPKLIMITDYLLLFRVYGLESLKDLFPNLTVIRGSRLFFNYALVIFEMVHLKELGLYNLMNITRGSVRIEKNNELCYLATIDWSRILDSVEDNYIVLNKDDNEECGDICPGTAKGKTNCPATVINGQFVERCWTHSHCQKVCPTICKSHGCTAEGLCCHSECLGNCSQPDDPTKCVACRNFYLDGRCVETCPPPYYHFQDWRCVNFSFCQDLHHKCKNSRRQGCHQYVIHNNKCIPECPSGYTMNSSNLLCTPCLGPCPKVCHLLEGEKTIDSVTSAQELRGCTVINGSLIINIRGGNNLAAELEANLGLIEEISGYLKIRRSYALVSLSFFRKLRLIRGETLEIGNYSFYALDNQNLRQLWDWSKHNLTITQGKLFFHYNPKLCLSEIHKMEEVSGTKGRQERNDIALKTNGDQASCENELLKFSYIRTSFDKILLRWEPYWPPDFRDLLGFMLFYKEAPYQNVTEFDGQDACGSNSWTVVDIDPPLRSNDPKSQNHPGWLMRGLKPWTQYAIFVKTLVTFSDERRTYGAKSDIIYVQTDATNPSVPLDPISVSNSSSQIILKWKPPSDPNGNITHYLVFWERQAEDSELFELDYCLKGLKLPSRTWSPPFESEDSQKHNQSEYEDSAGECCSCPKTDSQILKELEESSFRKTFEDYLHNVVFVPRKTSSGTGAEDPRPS
Sequence of Insulin receptor (Homo sapiens) (P06213 763-1382 limits assumed): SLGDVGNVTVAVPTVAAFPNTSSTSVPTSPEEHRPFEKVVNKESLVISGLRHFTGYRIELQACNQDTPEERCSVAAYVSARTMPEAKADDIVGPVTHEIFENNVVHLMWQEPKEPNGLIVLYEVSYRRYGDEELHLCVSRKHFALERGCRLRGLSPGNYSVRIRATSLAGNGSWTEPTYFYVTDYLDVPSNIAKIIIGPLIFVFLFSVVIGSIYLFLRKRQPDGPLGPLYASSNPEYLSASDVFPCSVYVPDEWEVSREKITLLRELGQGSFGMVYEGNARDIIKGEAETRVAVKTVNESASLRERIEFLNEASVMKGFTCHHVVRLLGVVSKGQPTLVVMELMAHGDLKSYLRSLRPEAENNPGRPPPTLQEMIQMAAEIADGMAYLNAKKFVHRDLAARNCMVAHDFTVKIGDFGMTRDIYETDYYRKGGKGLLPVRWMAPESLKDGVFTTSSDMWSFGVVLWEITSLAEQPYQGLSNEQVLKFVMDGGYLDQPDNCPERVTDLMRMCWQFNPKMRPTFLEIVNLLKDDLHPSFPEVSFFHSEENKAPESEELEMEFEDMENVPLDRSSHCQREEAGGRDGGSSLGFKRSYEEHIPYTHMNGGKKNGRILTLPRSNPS
Sequence of Insulin-like growth factor 1 receptor (Homo sapiens) (P08069 31-736 limits assumed): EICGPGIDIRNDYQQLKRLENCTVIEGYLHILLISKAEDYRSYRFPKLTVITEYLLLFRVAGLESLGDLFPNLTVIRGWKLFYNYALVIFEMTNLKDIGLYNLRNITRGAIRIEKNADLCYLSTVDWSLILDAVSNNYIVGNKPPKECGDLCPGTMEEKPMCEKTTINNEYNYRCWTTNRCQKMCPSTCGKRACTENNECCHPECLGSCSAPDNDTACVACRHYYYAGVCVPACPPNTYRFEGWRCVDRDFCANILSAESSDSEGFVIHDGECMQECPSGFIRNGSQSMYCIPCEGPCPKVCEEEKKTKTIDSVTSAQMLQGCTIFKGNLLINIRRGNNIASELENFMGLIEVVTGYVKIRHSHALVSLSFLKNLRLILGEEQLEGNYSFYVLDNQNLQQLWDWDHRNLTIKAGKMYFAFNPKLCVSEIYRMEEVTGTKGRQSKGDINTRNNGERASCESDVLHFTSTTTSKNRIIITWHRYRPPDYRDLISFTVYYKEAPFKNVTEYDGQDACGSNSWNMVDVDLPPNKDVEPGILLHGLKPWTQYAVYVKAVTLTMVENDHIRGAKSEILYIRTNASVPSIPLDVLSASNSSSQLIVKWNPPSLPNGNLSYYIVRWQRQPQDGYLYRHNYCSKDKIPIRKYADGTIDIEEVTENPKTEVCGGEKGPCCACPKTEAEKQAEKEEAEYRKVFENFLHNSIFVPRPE
Sequence of Insulin-like growth factor 1 receptor (Homo sapiens) (P08069 741-1367 limits assumed): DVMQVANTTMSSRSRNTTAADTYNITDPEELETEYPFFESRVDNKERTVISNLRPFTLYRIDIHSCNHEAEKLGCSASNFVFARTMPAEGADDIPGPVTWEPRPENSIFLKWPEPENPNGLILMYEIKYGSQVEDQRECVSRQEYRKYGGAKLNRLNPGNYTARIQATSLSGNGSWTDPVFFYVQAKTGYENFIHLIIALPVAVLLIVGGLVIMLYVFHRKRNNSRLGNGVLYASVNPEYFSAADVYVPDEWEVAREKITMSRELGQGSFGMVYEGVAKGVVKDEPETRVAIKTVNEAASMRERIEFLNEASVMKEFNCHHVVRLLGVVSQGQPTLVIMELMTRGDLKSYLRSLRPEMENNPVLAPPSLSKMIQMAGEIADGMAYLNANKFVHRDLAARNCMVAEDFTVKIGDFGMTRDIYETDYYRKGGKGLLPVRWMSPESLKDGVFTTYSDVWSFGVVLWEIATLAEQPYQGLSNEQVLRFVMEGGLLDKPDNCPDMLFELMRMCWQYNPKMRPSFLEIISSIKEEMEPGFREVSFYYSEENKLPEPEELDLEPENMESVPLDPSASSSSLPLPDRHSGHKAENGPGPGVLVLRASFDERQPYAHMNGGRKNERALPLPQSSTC
Sequence of Serine/threonine-protein kinase pim-2 (Homo sapiens) (Q9P1W9 whole entry, looked up, the tested form may be a part): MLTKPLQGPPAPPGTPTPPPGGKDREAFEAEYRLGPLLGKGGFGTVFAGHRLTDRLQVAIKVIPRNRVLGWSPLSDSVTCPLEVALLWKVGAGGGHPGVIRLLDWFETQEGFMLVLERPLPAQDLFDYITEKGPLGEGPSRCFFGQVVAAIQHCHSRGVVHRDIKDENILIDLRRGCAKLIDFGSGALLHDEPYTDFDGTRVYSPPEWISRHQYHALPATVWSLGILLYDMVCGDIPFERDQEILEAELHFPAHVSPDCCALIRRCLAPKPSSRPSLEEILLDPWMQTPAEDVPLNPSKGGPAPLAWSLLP
Sequence of Mitogen-activated protein kinase 1 (Homo sapiens) (P28482 whole entry, the tested form may be a part): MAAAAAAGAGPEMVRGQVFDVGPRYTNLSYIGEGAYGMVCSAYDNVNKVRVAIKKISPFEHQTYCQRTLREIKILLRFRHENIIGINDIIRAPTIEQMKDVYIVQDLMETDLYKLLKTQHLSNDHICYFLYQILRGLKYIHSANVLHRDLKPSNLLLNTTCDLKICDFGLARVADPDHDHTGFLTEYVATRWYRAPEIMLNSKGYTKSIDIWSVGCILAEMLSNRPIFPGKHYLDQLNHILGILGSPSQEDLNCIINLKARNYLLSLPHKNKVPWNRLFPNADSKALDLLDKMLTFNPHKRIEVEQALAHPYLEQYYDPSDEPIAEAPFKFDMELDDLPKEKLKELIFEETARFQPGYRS

In the case of `COc1ccc(-c2ccc3c(N4CCOCC4)nc(N4C[C@@H](C)O[C@@H](C)C4)nc3n2)cc1CO` [Ku-0063794], the Activity in [1] came to 102%; in test [2], 98%; in test [3], 89%; in [4], 86%; in test [5], 101%; in [6], 92%. Also, the Activity in test [7] came to 87%; in test [8], 89%; in [9], 67%; in [10], 91%; in [11] it was 75%; in [19] it was 101%. The inhibition entry in the test with MEF [12], with MEF [13], on mTORC1 (Homo sapiens) [14], at mTORC2 (Homo sapiens) [17] and at mTORC2 (Homo sapiens) [18] was “Active” in each case. Also, the inhibition against mTORC1 (Homo sapiens) [15] was 90%; at mTORC2 (Homo sapiens) [16], “Dose-Dependent Effect”.
